A short description of data set [1]: Multiple-dose pharmacokinetics of semaglutide. The format is in vivo, human. The essentials: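 Test compound (1.34 mg/mL) was given s.c. once weekly at 0.25 mg for 4 weeks, 0.5 mg for 4 weeks, then 1.0 mg for 4 weeks. Steady-state trough concentrations were taken after 4, 8 and 12 weeks. After a further clinic 1.0 mg dose, steady-state parameters were derived from 0–168 h concentration-time curves.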

For data set [2], the system named is subjects with obesity. Kind of data set: Safety and tolerability. The format is in vivo, human. The method in brief:
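Safety was followed through both 12-week periods of randomised crossover s.c. weekly dosing (0.25, 0.5, then 1.0 mg, 4 weeks each) versus matching placebo. Assessments were adverse events, hypoglycaemic events and blood pressure.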

Where [3] appears, read: 12 weeks, once-weekly s.c. escalated to 1.0 mg.

Structures are written as SMILES.

For `CC[C@H](C)[C@H](NC(=O)[C@H](Cc1ccccc1)NC(=O)[C@H](CCC(=O)O)NC(=O)[C@H](CCCCNC(=O)COCCOCCNC(=O)COCCOCCNC(=O)CC[C@H](NC(=O)CCCCCCCCCCCCCCCCC(=O)O)C(=O)O)NC(=O)[C@H](C)NC(=O)[C@H](C)NC(=O)[C@H](CCC(N)=O)NC(=O)CNC(=O)[C@H](CCC(=O)O)NC(=O)[C@H](CC(C)C)NC(=O)[C@H](Cc1ccc(O)cc1)NC(=O)[C@H](CO)NC(=O)[C@H](CO)NC(=O)[C@@H](NC(=O)[C@H](CC(=O)O)NC(=O)[C@H](CO)NC(=O)[C@@H](NC(=O)[C@H](Cc1ccccc1)NC(=O)[C@@H](NC(=O)CNC(=O)[C@H](CCC(=O)O)NC(=O)C(C)(C)NC(=O)[C@@H](N)Cc1cnc[nH]1)[C@@H](C)O)[C@@H](C)O)C(C)C)C(=O)N[C@@H](C)C(=O)N[C@@H](Cc1c[nH]c2ccccc12)C(=O)N[C@@H](CC(C)C)C(=O)N[C@H](C(=O)N[C@@H](CCCNC(=N)N)C(=O)NCC(=O)N[C@@H](CCCNC(=N)N)C(=O)NCC(=O)O)C(C)C` [semaglutide], the “Mean trough value (CV)” value is reported as 4.64 (32.5) nmol/L in data set [1] (0.25 mg s.c. once-weekly, after 4 weeks of treatment); 10.25 (23.3) nmol/L in data set [1] (0.5 mg s.c. once-weekly, after 8 weeks of treatment); 19.73 (21.9) nmol/L in data set [1] (1.0 mg s.c. once-weekly, after 12 weeks of treatment). The “Severe or blood glucose-confirmed symptomatic hypoglycaemic events” value in data set [2] (12 weeks) is “No severe or blood glucose‐confirmed symptomatic hypoglycaemic events were reported”. Besides, the “Serious AEs” value in data set [2] (setting [3]) is “no serious AEs were reported”. In data set [2] (setting [3]), the “Severity of AEs” value is reported as “mild or moderate”. Moreover, the “Observed mean changes from baseline in systolic and diastolic blood pressure” value in data set [2] (week 12, either treatment) is on record as at most 2 mm Hg.

Source of the values: PMC5573908 (Diabetes, Obesity & Metabolism, 2017).
